Experimental findings from ChEMBL document CHEMBL1136122, “Are 5'-O-carbamate-2',3'-dideoxythiacytidine new anti-HIV and anti-HBV nucleoside drugs or prodrugs?” (Bioorg Med Chem Lett, 2003) are described below.

The structures appear in SMILES notation.

For one experiment, the system named is HepG2. Description: In vitro concentration required to inhibit HBV DNA secretion by HepG2.2.15 transfected by HBV. Format: functional, cell-based. The following applies: Homo sapiens. In outline:
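Used HepG2.2.15 cells stably transfected with HBV, following a standard procedure. EC50 is the concentration giving 50% inhibition of HBV DNA secretion, reported with standard deviation.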

Experiment [1] has as its system MT4. The experiment in a line: In vitro concentration required to cause death of uninfected MT-4 cell. Format: functional. The conditions noted are these: Homo sapiens.
Experiment [2] relates to MT4. Description: In vitro concentration required to inhibit the cytopathicity of HIV-1 IIIB on MT-4 cell. In kind it is functional, cell-based. The conditions noted are these: Homo sapiens. In outline: (§1)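 EC50 is reported with standard deviation. In MT-4 cells it is 50% protection from HIV-1 cytopathicity. In PBMCs it is 50% inhibition of HIV-1 replication.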
(In general: Cytopathic effects are the visible damage that an infection or toxin causes in cultured cells.)

Experiment [3] in a line: In vitro concentration required to cause death of uninfected PBMCs cell (peripheral blood mononuclear cells). The following applies: Homo sapiens, PBMC. In kind it is functional.
The nature of experiment [4]: In vitro concentration required to inhibit the HIV-1 LA1 replication on PBMCs cell (peripheral blood mononuclear cells). The conditions noted are these: Homo sapiens, PBMC. Format: functional, cell-based. In outline:
as §1

The nature of experiment [5]: Selectivity (CC50/EC50) for death of uninfected MT4 cell to that of inhibition of cytopathicity of HIV-1 IIIB on MT-4 cell. Format: functional.
Experiment [6] is described as follows: Selectivity (CC50/EC50) for death of uninfected PBMCs to that of inhibition of […] of HIV-1 LA1 on PBMCs (peripheral blood mononuclear cells). Format: functional.
Experiment [7] deals with MT4. Description: In vitro concentration required to inhibit the cytopathicity of HIV-1 IIIB on MT-4 cell; NA=no activity. Format: functional, cell-based, Homo sapiens. In outline: as §1

One may read the EC50 as the concentration that produces a half-maximal response. Low readings indicate an effect from little substance, high ones a need for much substance. In general, CC50 refers to the concentration that lowers cell viability or growth by half. Lower therefore signals greater toxicity to the cells.

Turning to `Nc1ccn(C2CSC(COC(=O)NCCCCO)O2)c(=O)n1` (centres undefined), the EC50 with HepG2 was 5 µM; in the experiment on MT4 [2], over 200 µM; in experiment [4] it was over 10 µM. Also, the CC50 is over 217 µM in the experiment with MT4 [1] and over 10 µM in experiment [3].
As to `CCOP(=O)(CNC(=O)OCC1OC(n2ccc(N)nc2=O)CS1)OCC` (centres undefined), the EC50 in the experiment on HepG2 is over 5 µM; in the experiment with MT4 [2] it was 126 µM; in experiment [4] it was 10 µM. Besides, the figures for the 50% cytotoxic concentration (CC50) (with MT4 [1]; in experiment [3]) were over 233 µM and over 10 µM, respectively. Further, the SI was over 2 in experiment [5] and over 1 in experiment [6].
Turning to `NCCCCNC(=O)OCC1OC(n2ccc(N)nc2=O)CS1` (centres undefined), the EC50 in the experiment with HepG2 amounted to 1 µM; in the experiment on MT4 [2], 15 µM; in experiment [4] it was 10 µM. Moreover, the CC50 in the experiment on MT4 [1] is over 218 µM; in experiment [3] it was over 10 µM. Moreover, the SI is listed as over 14 in experiment [5] and over 1 in experiment [6].
Turning to `NCCCNC(=O)OCC1OC(n2ccc(N)nc2=O)CS1` (centres undefined), the values for the EC50 (in the experiment on HepG2; with MT4 [2]; in experiment [4]) were 1 µM, 27 µM and 1 µM, respectively. Further, the CC50 is over 282 µM in the experiment with MT4 [1] and over 10 µM in experiment [3]. Also, the SI in experiment [5] and in experiment [6] was over 10 each time.
Regarding `CCCCNC(=O)OCC1OC(n2ccc(N)nc2=O)CS1` (centres undefined), the EC50 with HepG2 was 1 µM; in the experiment on MT4 [2], 26 µM; in experiment [4] it was 5 µM. Moreover, the CC50 with MT4 [1] was over 283 µM; in experiment [3], over 10 µM. Also, the SI in experiment [5] was over 11; in experiment [6], over 2.
On to `CCCNC(=O)OCC1OC(n2ccc(N)nc2=O)CS1` (centres undefined), for which the EC50 was determined as 5 µM in the experiment on HepG2, 32 µM in the experiment on MT4 [2] and 10 µM in experiment [4]. Moreover, the CC50 with MT4 [1] was over 285 µM; in experiment [3], over 10 µM. For the same molecule, the SI is over 9 in experiment [5] and over 1 in experiment [6].
On to `Nc1ccn(C2CSC(COC(=O)NCCCCCCO)O2)c(=O)n1` (centres undefined), for which the EC50 in the experiment with HepG2 stood at 5 µM; in the experiment on MT4 [2], 75 µM; in experiment [4], 10 µM. Also, the results for the CC50 (in the experiment with MT4 [1]; in experiment [3]) were over 208 µM and over 10 µM, respectively. Also, the SI in experiment [5] is listed as over 3; in experiment [6] it was over 1.
Turning to `Nc1ccn(C2CSC(COC(=O)NCP(=O)(O)O)O2)c(=O)n1` (centres undefined), the results for the EC50 (in the experiment on HepG2; in the experiment with MT4 [7]; in experiment [4]) were 5 µM, “Not Active” and over 10 µM, respectively. Moreover, the CC50 is over 322 µM in the experiment with MT4 [1] and over 10 µM in experiment [3].
For `NCCCOC(=O)OCC1OC(n2ccc(N)nc2=O)CS1` (centres undefined), the EC50 in the experiment on HepG2 was determined as 0.5 µM; in the experiment on MT4 [2], 0.3 µM; in experiment [4], 0.01 µM. The CC50 with MT4 [1] is over 17 µM; in experiment [3], over 10 µM. Also, the values for the SI in experiment [5] and in experiment [6] were over 57 and over 1000, respectively.
Consider `NCCCCOC(=O)OCC1OC(n2ccc(N)nc2=O)CS1` (centres undefined), for which the values for the EC50 (in the experiment on HepG2; in the experiment with MT4 [2]; in experiment [4]) were 1 µM, 0.8 µM and 0.1 µM, respectively. Moreover, the CC50 is over 218 µM with MT4 [1] and over 10 µM in experiment [3]. The SI is over 260 in experiment [5] and over 100 in experiment [6].
In the case of `Nc1ccn(C2CSC(COC(=O)NCCCO)O2)c(=O)n1` (centres undefined), the EC50 was 1 µM with HepG2, over 254 µM with MT4 [2] and over 10 µM in experiment [4]. For the same molecule, the figures for the CC50 (with MT4 [1]; in experiment [3]) were over 281 µM and over 10 µM, respectively. The SI in experiment [6] is recorded as over 1.
`Nc1ccn([C@@H]2CS[C@H](CO)O2)c(=O)n1` [LAMIVUDINE]: the values for the EC50 (with HepG2; in the experiment with MT4 [2]; in experiment [4]) were 0.4 µM, 0.4 µM and 0.01 µM, respectively. Besides, the CC50 is over 44 µM in the experiment with MT4 [1] and over 10 µM in experiment [3]. The SI was over 107 in experiment [5] and over 1000 in experiment [6].
